The list is not random: actives were taken first. Their share in the collection is about 2.3%.
DNMT1 inh = inhibitors of human DNMT1; DNMT1 molecular beacon, Hinp1I cleavage, fluorescence; inhibition (reported as % activation of signal), % at 10 µM; actives 0.83% (n = 360,000); AID 588458; in the data active = inhibition above about 50%
STEP block = STEP (human) phosphatase inhibition; inhibition, % at 20 µM; actives 0.25% (n = 360,000); recombinant STEP, OMFP fluorogenic substrate, fluorescence; AID 588621;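 active = inhibition at 20 µM, scaled per plate between control wells, above about 37%, limit read from the data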;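 note: 0% = DMSO with enzyme and substrate and 100% = substrate only without enzyme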
Target sequence (P54829 whole entry, looked up): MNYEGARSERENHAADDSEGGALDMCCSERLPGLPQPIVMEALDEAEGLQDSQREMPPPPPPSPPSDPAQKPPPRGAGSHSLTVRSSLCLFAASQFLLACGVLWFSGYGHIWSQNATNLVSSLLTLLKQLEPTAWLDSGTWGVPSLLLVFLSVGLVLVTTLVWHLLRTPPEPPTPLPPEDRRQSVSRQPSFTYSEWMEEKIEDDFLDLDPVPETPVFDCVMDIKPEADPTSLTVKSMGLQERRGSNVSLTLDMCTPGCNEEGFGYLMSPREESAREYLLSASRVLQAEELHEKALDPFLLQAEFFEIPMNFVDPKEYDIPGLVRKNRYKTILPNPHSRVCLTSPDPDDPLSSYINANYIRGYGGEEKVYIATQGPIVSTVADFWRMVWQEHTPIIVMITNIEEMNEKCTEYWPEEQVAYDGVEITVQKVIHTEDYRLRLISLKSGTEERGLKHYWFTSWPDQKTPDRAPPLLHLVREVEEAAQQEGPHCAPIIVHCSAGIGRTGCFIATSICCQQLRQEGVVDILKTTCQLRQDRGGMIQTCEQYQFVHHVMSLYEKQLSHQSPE
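System: isolated STEP enzyme; schedule: 20 min enzyme reaction at room temperature, protected from light; medium: Bis-Tris buffer pH 6.0, 2.5 mM DTT, 0.005% Tween 20; signal: fluorescence, 480/540 nm; dosing: single compound dose of 20 µM, 1% DMSO final; also added: OMFP substrate, 25 µM final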
SUMO1-SIM PPI = modulators of human SUMO1-mediated protein-protein interactions; P63165; SUMO1 binding to a labelled peptide, TR-FRET, 1 h; inhibition, % at 20 µM; actives 0.33% (n = 360,000); AID 602429; in the data active = inhibition above about 37%
Target sequence (P63165 whole entry, looked up): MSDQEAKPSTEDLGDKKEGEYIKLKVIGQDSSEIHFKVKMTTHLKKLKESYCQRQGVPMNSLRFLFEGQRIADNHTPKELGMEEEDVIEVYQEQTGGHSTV
LMPTP block = LMPTP (human) inhibition; actives 0.22% (n = 360,000); P24666; AID 651560; recombinant LMPTP-A, OMFP fluorogenic substrate, fluorescence intensity; inhibition, % at 20 µM;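 active = compounds that cut the enzyme signal by at least half of the control window in the single-dose screen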;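 note: plate controls were DMSO wells with enzyme plus substrate for no effect and substrate without enzyme for full effect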
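Material: LMPTP-A; amount: 0.625 nM enzyme; doses: single 20 µM dose; times: reaction 50 min, room temperature, dark; technique: fluorescence intensity of OMFP turnover product; benchmarks: no-enzyme and uninhibited controls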
Scp1 inh = Scp-1 (human) phosphatase inhibition | AID 493091 | actives 0.88% (n = 340,000) | Recombinant Scp1, phosphopeptide, malachite green phosphate absorbance | inhibition, % at 20 µM;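 active = inhibition above about 50% at 20 µM, limit read from the data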;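 note: plate controls were DMSO wells with enzyme for no effect and wells lacking enzyme for full effect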
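Material – SCP-1 phosphatase catalytic domain, residues 76-261 · Buffer or medium – Acidic Tris acetate buffer with magnesium and detergent · Also added – Phospho 17-mer peptide substrate · Compound – single 20 µM dose, 1% DMSO · Times – 45 min room-temperature reaction, 5 min colour, 30 min stabiliser · Technique – Phosphate-binding colour reagent, absorbance read at 630 nm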
Rpn11 inh = blocks the human proteasome subunit Rpn11 | O00487 | human 26S proteasome, Ub4-pepOG fluorescence polarization; 20S core pre-blocked with epoxomicin | inhibition, % at 20 µM | actives 0.59% (n = 360,000) | AID 588493;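 active = inhibition at 20 µM, scaled to each plate's controls, above about 33%, limit read from the data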
DNMT1 confirm = confirmation of human DNMT1 inhibitors; shares compounds with DNMT1 inh; DNMT1 molecular beacon HinP1I cleavage, fluorescence; inhibition, % at 10 µM; actives 8% (n = 2,300); AID 602385;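 active = average inhibition of at least 30% in the single-concentration confirmation test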
DNMT1 interf = beacon fluorescence artifact counter-screen; shares compounds with DNMT1 inh; DNMT1 molecular beacon spectral interference counterscreen, fluorescence 485/520; activation (fluorescence interference), % at 10 µM; actives 1% (n = 2,300);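 active = activation of at least 30% at 10 µM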;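 note: DNMT1 catalytic domain with a HinP1I cleavage step and a FAM/dabcyl DNA beacon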
The depositor's hits bear a star; . = no result given.

SMILES | DNMT1 inh | STEP block | SUMO1-SIM PPI | LMPTP block | Scp1 inh | Rpn11 inh | DNMT1 confirm | DNMT1 interf
CC1CCCN(C(=O)COC(=O)c2ccc3[nH]c4c(c3c2)CCCC4)C1 (stereo unspecified) | -3.3 | 0.3 | 6.4 | 2.3 | 15.6 | -0.9 | . | .
Oc1ccc(F)c2cccnc12 | 68.5* | 1.3 | -1.9 | 0.8 | -6.9 | 0.5 | 2.5 | 2.7
CC(NC(=O)Cc1ccc(S(=O)(=O)N2CCOCC2)s1)c1ccc(Br)cc1 (stereo unspecified) | 1.1 | -3.0 | -8.2 | -6.6 | -6.8 | 7.6 | . | .
COc1ccc(-c2ccc3c(=O)cc(-c4ccsc4)oc3c2)cn1 | 53.1* | -1.8 | 18.8 | 33.5 | 1.2 | . | 1.3 | 2.2
COC1=C/C(=C/c2c(N)n3cc(C)sc3nc2=O)C=CC1=O | -1.5 | -0.3 | -39.0 | 2.1 | -5.2 | . | . | .
CCOC(=O)/C=c1/s/c(=C/c2ccc3cc(OC)ccc3c2)c(=O)n1CC(=O)NCc1ccc2c(c1)OCO2 | 54.0* | -4.8 | 12.8 | 2.3 | -9.5 | . | 1.3 | 3.9
CC(=O)NC(CC(=O)NC(C)c1ccc(Cl)cc1Cl)c1ccccc1 (stereo unspecified) | 67.9* | -0.9 | 0.7 | -1.4 | -4.2 | -5.0 | -0.2 | 1.5
CN1CCS/C1=C\C=C1/SC(=S)N(CC(=O)O)C1=O | 62.9* | 2.8 | -244.6 | 27.3 | 8.7 | . | 57.2* | 59.9*
Cc1ccc(C(=O)OCC(=O)NCc2ccco2)s1 | 57.9* | 0.4 | -0.4 | 4.4 | 39.0 | -18.4 | 0.8 | -0.9
COc1ccc(S(=O)(=O)NCc2cccnc2)cc1OC | 56.2* | -0.2 | 0.9 | -1.1 | -5.0 | 4.9 | 1.3 | 0.5
CCOC(=O)c1c(NC(=O)CSc2nnc(C)o2)sc(C)c1C | 58.7* | 3.8 | 0.6 | -1.4 | -4.1 | 1.9 | 2.9 | 0.9
O=C(CCNS(=O)(=O)c1ccc(Br)cc1)NCCc1ccccc1 | -1.4 | -0.2 | -0.9 | -1.2 | -5.2 | -1.5 | . | .
CCCN1CCN(C(=O)c2oc3ccccc3c2NC(=O)C2CC2)CC1 | 1.3 | 1.6 | -5.9 | -0.7 | 1.1 | -3.6 | . | .
COc1cc([N+](=O)[O-])ccc1NC(=O)CCN1C(=O)C2C3CCC(C3)C2C1=O (stereo unspecified) | -0.4 | 6.4 | -21.2 | -3.2 | -5.2 | -6.9 | . | .
Cc1ccc(SCC(=O)OCC(=O)NCCc2ccccc2)cc1C | 2.3 | 1.6 | 0.8 | 1.6 | -3.6 | 2.0 | . | .
CC1(C)CC2(CCCN(CC(O)(c3ccccc3)c3ccccc3)C2)CCO1 (stereo unspecified) | 93.6* | 0.8 | 1.9 | 0.5 | -5.8 | -0.4 | 3.5 | 2.9
CCOC(=O)c1cc(S(=O)(=O)NCC2CCN(Cc3cccc(C)c3)CC2)cn1C | 3.4 | -1.7 | -1.2 | -0.7 | 0.6 | 12.1 | . | .
COc1cc2c(cc1NC(=O)Nc1ccc(F)cc1)oc1ccccc12 | 83.0* | -3.3 | -1.2 | 1.5 | -11.7 | 2.1 | 3.2 | 5.9
CCOc1ccc(C(=O)Nc2ccc(N3CCCC3)cc2)cc1 | 80.1* | 0.1 | -9.1 | 5.0 | -3.3 | 5.3 | 6.8 | 0.1
CC(C)Oc1ccc(S(=O)(=O)N2CCOCC2)cc1NC(=O)CC1CCCC1 | -1.7 | 2.1 | 1.6 | 0.3 | -10.4 | 2.6 | . | .
N#Cc1c(NC(=O)CSc2nnc(-c3ccco3)n2-c2ccccc2)sc2c1CCC2 | 67.1* | -0.9 | 28.9 | 8.2 | 3.8 | 10.2 | 0.2 | 2.5
O=C(N=Nc1c(O)[nH]c2ccccc12)c1ccccc1NS(=O)(=O)c1cccs1 | -2.4 | 0.7 | -0.8 | 0.6 | -5.7 | -5.8 | . | .
NC(=O)CC(NC(=O)Cc1cccc2ccccc12)c1ccc(NCCOc2ccccc2)c([N+](=O)[O-])c1 (stereo unspecified) | 51.1* | 1.7 | -17.1 | 1.2 | 8.1 | 21.9 | 0.9 | -2.3
Cc1cccc(Nc2ccccc2C(=O)OCC(=O)NCc2ccco2)c1C | 40.9 | 1.1 | 5.4 | 2.1 | 22.6 | 2.3 | . | .
COc1cc(/C=C2/SC(=O)NC2=O)ccc1OCc1ccccc1 | 5.8 | -4.5 | 9.1 | -2.4 | 1.3 | -5.9 | . | .
SMILES | DNMT1 inh | STEP block | SUMO1-SIM PPI | LMPTP block | Scp1 inh | Rpn11 inh | DNMT1 confirm | DNMT1 interf
COc1ccc(Nc2nnc(-c3ccc(O)cc3)c3ccccc23)cc1 | 12.5 | 1.2 | 2.9 | -0.5 | 2.0 | 1.3 | . | .
O=C(Nc1ccc(C(F)(F)F)cc1)C1=NN(C2CCS(=O)(=O)C2)C(=O)CC1 (stereo unspecified) | 1.0 | -1.7 | -0.4 | -0.6 | -5.5 | 4.3 | . | .
C=CC[C@@H](CC(=O)N[C@@H](CO)Cc1ccccc1)C(=O)NC[C@@H](OC(=O)[C@@H](CC=C)CC(=O)OC(C)(C)C)c1ccccc1 | 56.8* | -2.0 | 4.2 | 0.9 | 6.4 | -6.5 | 6.8 | 4.7
COc1cc([N+](=O)[O-])ccc1-c1ccc(/C=N\n2cnnc2)o1 | 3.8 | 30.6 | -3.6 | 21.6 | 12.0 | . | . | .
COc1ccccc1/C=C/C=c1\sc2nc(=O)c(Cc3ccccc3)nn2c1=O | 93.0* | 5.2 | 15.5 | 10.8 | 3.1 | 12.6 | 11.5 | -1.1
COc1ccc(/C=C/C(=O)Oc2cc(C)[nH]c(=O)c2[N+](=O)[O-])cc1OC | -0.6 | 2.2 | -2.0 | -0.3 | 4.5 | -5.4 | . | .
CC(C)(C)c1ccc(C(=O)N2CCNC(=O)C2CC(=O)Nc2ccc(F)cc2)cc1 (stereo unspecified) | 1.2 | -0.6 | -1.8 | -0.7 | 2.4 | -8.3 | . | .
CC(=O)Nc1ccc(SCC(=O)c2cc(C)ccc2C)cc1 | 86.4* | 0.3 | 3.4 | -0.4 | -5.9 | -4.1 | 7.8 | 6.5
CCCCCCCNC(=O)C1CC(=O)N(C)C(=Nc2ccc(OC)cc2)S1 (stereo unspecified) | -2.7 | -1.9 | -2.6 | 0.9 | -2.7 | 12.7 | . | .
Cc1nn(Cc2ccccc2)c(C)c1NC(=O)CSc1nc(C2CC2)nc2c1cnn2-c1ccccc1 | 58.4* | 0.4 | 1.2 | 0.4 | 9.4 | 2.1 | 5.3 | -5.1
N#C/C(=C\c1c(N2CCC(C(N)=O)CC2)nc2ccccn2c1=O)C(=O)NCc1ccco1 | 64.0* | 0.5 | -5.8 | -1.2 | -4.4 | 3.3 | 5.5 | 2.9
COc1cc(OC)cc(C(=O)NC(C(=O)OCn2nnc3ccccc3c2=O)C(C)C)c1 (stereo unspecified) | 87.5* | -0.4 | -4.3 | -0.5 | -4.8 | 3.1 | 5.1 | 3.4

Screening data as filed in PubChem BioAssay.
